Results: ChEMBL document CHEMBL1142492 (J Med Chem, 2008)

Assays:
[1] = molecular target: Cyclin-dependent kinase 7 (Homo sapiens) (UniProt P50613); assay: Inhibition of CDK7 at 3 uM
[2] = molecular target: Calcium/calmodulin-dependent protein kinase type 1G (Homo sapiens) (UniProt Q96NX5); assay: Inhibition of CAMK1G at 3 uM
[3] = molecular target: Substance-P receptor (Homo sapiens) (UniProt P25103); assay: Inhibition of human NK1 receptor at 3 uM
How it was run: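 Counter-screen binding/enzyme panel at single 3 μM, n=2; results as percent inhibition. Species per target as listed (rat NMDA, GABAA sites; human receptors, transporters; rabbit ACE).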

[4] = molecular target: Mitogen-activated protein kinase 14 (Homo sapiens) (UniProt Q16539); assay: Inhibition of p38-alpha at 3 uM
[5] = molecular target: Serine/threonine-protein kinase pim-3 (Homo sapiens) (UniProt Q86V86); assay: Inhibition of PIM3 at 3 uM
[6] = tested on: Serine/threonine-protein kinase B-raf (Homo sapiens), P15056 [V600E]; assay: Inhibition of BRAF V600E mutant at 3 uM
CYP1A2 = molecular target: T1, CYP1A2 (Homo sapiens, UniProt P05177); assay: Inhibition of human CYP1A2 at 10 uM; assay type: ADME
T1 sequence (P05177 whole entry): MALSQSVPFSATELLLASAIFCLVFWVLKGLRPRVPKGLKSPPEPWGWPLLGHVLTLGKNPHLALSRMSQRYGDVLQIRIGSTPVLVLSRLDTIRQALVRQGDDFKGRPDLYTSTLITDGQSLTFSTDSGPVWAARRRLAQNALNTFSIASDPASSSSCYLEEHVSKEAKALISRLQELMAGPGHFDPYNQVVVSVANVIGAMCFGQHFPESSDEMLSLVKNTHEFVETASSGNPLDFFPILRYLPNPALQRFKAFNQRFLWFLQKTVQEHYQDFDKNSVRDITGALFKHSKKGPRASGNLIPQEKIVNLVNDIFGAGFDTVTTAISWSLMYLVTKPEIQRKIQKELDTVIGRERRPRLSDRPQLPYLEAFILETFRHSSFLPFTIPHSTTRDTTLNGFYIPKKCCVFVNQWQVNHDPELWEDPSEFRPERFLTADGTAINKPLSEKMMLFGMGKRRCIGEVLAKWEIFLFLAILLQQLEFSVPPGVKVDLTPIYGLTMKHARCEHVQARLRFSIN

[7] = molecular target: Mitogen-activated protein kinase kinase kinase 7 (TAK1) (Homo sapiens) (UniProt O43318); assay: Inhibition of TAK1 at 3 uM
[8] = molecular target: Tyrosine-protein kinase ABL2 (Homo sapiens) (UniProt P42684); assay: Inhibition of ABL2 at 3 uM
[9] = molecular target: Tyrosine-protein kinase SYK (Homo sapiens) (UniProt P43405); assay: Inhibition of SYK at 3 uM
[10] = molecular target: RAC-gamma serine/threonine-protein kinase (Homo sapiens) (UniProt Q9Y243); assay: Inhibition of AKT3 at 3 uM
[11] = molecular target: Calcium/calmodulin-dependent protein kinase type 1 (Homo sapiens) (UniProt Q14012); assay: Inhibition of CAMK1 at 3 uM
[12] = molecular target: Calcium/calmodulin-dependent protein kinase type II subunit beta (Homo sapiens) (UniProt Q13554); assay: Inhibition of CAMK2B at 3 uM
[13] = molecular target: Ephrin type-B receptor 2 (Homo sapiens) (UniProt P29323); assay: Inhibition of EPHB2 at 3 uM
How it was run: (§1)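 Single-concentration kinase panel scoring: each value is the percentage of enzyme activity remaining relative to a DMSO-only control. An activity statistically indistinct from DMSO control was scored "no hit".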

[14] = molecular target: Dual specificity testis-specific protein kinase 1 (Homo sapiens) (UniProt Q15569); assay: Inhibition of TESK1 at 3 uM
[15] = molecular target: Tyrosine-protein kinase Yes (Homo sapiens) (UniProt P07947); assay: Inhibition of YES at 3 uM
[16] = molecular target: Cyclin-dependent kinase 9 (Homo sapiens) (UniProt P50750); assay: Inhibition of CDK9 at 3 uM
[17] = molecular target: NUAK family SNF1-like kinase 1 (Homo sapiens) (UniProt O60285); assay: Inhibition of ARK5 at 3 uM
[18] = molecular target: Receptor tyrosine-protein kinase erbB-4 (Homo sapiens) (UniProt Q15303); assay: Inhibition of ERBB4 at 3 uM; how it was run: as §1
[19] = tested on: eIF-2-alpha kinase GCN2 (Homo sapiens), Q9P2K8 [S808G]; assay: Inhibition of GCN2 Kin.Dom.2,S808G mutant at 3 uM
[20] = molecular target: Dual specificity mitogen-activated protein kinase kinase 6 (Homo sapiens) (UniProt P52564); assay: Inhibition of MEK6 at 3 uM
[21] = molecular target: Atypical kinase COQ8A, mitochondrial (Homo sapiens) (UniProt Q8NI60); assay: Inhibition of ADCK3 at 3 uM
[22] = molecular target: Rho-associated protein kinase 2 (Homo sapiens, UniProt O75116); assay: Inhibition of ROCK2 at 3 uM
[23] = molecular target: Tyrosine-protein kinase receptor Tie-1 (Homo sapiens) (UniProt P35590); assay: Inhibition of TIE1 at 3 uM
[24] = molecular target: Mitogen-activated protein kinase 13 (Homo sapiens) (UniProt O15264); assay: Inhibition of p38-delta at 3 uM
[25] = Inhibition of myosin light chain bisphosphorylation in rat A7r5 cells after 1 hr
[26] = molecular target: Mitogen-activated protein kinase kinase kinase kinase 2 (Homo sapiens) (UniProt Q12851); assay: Inhibition of MAP4K2 at 3 uM
[27] = molecular target: Protein kinase C epsilon type (Homo sapiens) (UniProt Q02156); assay: Inhibition of PRKCE at 3 uM
[28] = molecular target: Serine/threonine-protein kinase 25 (Homo sapiens) (UniProt O00506); assay: Inhibition of YSK1 at 3 uM
[29] = molecular target: Calcium/calmodulin-dependent protein kinase kinase 2 (Homo sapiens) (UniProt Q96RR4); assay: Inhibition of CAMKK2 at 3 uM
[30] = molecular target: Wee1-like protein kinase (Homo sapiens) (UniProt P30291); assay: Inhibition of WEE1 at 3 uM
[31] = molecular target: RAC-beta serine/threonine-protein kinase (Homo sapiens) (UniProt P31751); assay: Inhibition of AKT2 at 3 uM
[32] = molecular target: Serine/threonine-protein kinase 17B (Homo sapiens) (UniProt O94768); assay: Inhibition of DRAK2 at 3 uM
[33] = molecular target: Calcium/calmodulin-dependent protein kinase type 1D (Homo sapiens) (UniProt Q8IU85); assay: Inhibition of CAMK1D at 3 uM
[34] = tested on: Mast/stem cell growth factor receptor Kit (Homo sapiens), P10721 [D816V]; assay: Inhibition of KIT D816V mutant at 3 uM
[35] = tested on: Epidermal growth factor receptor (Homo sapiens), P00533 [L858R]; assay: Inhibition of EGFR L858R mutant at 3 uM; assay type: protein assay; how it was run: as §1
[36] = molecular target: Cyclin-dependent kinase 2 (Homo sapiens) (UniProt P24941); assay: Inhibition of CDK2 at 3 uM
[37] = molecular target: Serine/threonine-protein kinase Nek2 (Homo sapiens) (UniProt P51955); assay: Inhibition of NEK2 at 3 uM

Chain of Serine/threonine-protein kinase 25 (Homo sapiens) (O00506 whole entry, looked up): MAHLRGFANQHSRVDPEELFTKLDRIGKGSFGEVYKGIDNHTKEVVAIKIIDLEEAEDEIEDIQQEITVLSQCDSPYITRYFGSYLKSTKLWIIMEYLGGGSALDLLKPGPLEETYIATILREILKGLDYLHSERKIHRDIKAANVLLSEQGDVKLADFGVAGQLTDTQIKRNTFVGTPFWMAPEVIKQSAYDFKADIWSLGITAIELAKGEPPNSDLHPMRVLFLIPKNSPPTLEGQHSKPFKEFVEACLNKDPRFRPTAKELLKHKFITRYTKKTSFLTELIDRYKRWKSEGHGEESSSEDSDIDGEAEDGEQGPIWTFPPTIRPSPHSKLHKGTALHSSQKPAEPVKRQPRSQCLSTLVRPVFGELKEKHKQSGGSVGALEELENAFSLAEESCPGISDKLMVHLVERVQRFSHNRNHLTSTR
Chain of Cyclin-dependent kinase 7 (Homo sapiens) (P50613 whole entry): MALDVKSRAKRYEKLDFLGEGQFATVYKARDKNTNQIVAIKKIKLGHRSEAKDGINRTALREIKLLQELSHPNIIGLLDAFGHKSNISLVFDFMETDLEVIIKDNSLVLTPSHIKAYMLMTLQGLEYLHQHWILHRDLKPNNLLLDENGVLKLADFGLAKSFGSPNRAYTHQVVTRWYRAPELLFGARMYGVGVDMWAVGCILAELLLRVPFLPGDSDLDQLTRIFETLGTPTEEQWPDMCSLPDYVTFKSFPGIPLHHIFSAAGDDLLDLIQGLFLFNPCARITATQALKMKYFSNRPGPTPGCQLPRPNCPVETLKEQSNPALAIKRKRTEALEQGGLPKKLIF
Chain of Mitogen-activated protein kinase 14 (Homo sapiens) (Q16539 whole entry): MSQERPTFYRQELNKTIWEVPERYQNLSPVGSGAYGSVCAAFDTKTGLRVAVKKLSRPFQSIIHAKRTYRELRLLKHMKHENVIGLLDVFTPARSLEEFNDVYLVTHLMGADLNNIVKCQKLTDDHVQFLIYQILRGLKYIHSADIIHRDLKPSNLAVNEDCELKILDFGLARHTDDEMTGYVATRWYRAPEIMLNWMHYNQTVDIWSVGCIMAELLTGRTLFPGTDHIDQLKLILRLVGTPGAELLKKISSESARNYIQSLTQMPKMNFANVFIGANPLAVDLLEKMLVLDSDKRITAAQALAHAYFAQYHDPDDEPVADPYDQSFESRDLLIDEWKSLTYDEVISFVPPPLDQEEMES
Chain of Tyrosine-protein kinase receptor Tie-1 (Homo sapiens) (P35590 whole entry): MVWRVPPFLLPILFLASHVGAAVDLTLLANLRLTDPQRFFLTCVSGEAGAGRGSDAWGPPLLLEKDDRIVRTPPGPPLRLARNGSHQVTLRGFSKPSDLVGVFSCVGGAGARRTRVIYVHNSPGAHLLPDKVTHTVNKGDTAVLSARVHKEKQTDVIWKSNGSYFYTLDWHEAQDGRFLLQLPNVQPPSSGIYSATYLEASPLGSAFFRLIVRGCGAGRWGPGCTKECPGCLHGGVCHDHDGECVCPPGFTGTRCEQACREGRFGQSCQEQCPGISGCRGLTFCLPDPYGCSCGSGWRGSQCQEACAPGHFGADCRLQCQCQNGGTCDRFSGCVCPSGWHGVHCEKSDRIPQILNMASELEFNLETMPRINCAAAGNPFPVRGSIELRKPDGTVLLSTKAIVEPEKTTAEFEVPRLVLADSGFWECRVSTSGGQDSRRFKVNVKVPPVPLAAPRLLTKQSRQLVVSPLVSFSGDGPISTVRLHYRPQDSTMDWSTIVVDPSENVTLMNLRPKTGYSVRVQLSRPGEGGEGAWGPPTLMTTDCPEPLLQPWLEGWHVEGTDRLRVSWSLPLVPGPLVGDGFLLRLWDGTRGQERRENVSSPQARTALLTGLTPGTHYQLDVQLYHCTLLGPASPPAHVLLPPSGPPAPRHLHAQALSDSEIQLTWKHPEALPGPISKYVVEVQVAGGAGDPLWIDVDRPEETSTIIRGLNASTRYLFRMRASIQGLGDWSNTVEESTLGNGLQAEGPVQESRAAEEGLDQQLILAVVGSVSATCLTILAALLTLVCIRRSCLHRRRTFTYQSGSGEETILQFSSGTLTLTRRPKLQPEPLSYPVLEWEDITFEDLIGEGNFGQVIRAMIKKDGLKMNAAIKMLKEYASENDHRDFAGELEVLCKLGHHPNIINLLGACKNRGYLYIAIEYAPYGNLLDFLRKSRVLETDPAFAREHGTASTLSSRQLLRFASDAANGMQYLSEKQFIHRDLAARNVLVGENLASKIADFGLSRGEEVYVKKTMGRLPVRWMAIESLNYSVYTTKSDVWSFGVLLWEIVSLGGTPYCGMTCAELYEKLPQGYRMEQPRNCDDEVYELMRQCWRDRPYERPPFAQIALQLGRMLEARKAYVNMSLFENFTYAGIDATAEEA
Chain of RAC-beta serine/threonine-protein kinase (Homo sapiens) (P31751 whole entry): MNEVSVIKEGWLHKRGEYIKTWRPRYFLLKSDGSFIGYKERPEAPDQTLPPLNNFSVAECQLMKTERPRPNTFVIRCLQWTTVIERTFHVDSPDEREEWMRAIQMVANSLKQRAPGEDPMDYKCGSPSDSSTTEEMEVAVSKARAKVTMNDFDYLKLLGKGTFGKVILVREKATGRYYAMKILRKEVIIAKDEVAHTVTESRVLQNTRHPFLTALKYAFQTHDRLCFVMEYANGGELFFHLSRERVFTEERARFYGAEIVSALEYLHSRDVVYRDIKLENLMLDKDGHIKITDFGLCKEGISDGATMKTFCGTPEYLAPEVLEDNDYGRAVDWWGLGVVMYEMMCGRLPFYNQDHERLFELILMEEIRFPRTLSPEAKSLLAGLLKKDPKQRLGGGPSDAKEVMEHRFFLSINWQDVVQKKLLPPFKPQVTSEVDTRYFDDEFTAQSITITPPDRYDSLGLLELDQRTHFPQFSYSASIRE
Chain of Mitogen-activated protein kinase kinase kinase kinase 2 (Homo sapiens) (Q12851 whole entry): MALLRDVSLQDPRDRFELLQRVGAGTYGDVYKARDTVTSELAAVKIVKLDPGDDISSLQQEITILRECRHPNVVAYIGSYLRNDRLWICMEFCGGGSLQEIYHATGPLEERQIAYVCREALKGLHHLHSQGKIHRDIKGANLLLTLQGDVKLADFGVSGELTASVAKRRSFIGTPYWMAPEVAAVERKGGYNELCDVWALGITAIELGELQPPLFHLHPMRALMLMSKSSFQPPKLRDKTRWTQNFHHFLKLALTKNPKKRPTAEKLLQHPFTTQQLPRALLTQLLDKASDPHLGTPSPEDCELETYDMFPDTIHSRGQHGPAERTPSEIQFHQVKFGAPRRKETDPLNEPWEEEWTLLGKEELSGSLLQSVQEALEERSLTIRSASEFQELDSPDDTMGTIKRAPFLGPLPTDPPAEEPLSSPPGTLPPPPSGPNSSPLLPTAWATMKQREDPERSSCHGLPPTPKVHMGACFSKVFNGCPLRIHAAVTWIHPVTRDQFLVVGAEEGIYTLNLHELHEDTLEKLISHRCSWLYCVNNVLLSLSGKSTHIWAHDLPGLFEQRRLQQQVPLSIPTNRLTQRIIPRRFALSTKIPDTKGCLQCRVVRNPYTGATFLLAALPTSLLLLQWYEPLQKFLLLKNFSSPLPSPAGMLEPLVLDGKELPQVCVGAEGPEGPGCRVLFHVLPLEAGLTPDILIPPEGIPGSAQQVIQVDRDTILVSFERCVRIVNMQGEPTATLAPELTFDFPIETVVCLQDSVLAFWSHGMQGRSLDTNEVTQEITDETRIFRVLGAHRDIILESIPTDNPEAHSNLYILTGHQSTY
Chain of Ephrin type-B receptor 2 (Homo sapiens) (P29323 whole entry): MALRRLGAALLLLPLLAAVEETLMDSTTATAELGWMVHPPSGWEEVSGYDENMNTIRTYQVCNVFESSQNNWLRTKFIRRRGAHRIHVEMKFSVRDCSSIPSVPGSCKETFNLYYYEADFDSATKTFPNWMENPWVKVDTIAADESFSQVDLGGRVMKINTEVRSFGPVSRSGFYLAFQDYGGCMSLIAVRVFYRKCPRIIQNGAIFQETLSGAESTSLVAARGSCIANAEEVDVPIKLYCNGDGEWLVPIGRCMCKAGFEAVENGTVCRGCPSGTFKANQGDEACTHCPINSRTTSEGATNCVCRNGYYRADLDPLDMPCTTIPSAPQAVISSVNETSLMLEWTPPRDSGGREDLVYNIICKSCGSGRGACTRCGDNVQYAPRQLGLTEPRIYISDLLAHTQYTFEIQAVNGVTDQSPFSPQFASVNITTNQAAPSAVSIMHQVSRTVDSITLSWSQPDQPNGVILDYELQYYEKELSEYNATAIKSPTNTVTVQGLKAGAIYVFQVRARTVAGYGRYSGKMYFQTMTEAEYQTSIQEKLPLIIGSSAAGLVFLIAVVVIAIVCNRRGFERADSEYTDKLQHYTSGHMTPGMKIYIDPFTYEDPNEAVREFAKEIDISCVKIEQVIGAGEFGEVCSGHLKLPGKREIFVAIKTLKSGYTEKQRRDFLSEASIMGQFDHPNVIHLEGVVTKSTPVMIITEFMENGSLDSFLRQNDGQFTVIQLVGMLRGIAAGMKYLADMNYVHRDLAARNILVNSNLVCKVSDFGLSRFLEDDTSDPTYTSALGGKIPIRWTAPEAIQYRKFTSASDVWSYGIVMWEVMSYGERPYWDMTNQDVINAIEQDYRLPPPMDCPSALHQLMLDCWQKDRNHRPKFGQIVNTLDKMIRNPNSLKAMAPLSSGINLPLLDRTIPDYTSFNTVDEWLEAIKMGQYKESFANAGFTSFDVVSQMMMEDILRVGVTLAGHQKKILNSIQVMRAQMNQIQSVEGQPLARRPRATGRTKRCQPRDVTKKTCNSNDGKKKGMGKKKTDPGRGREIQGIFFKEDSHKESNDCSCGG
Chain of Serine/threonine-protein kinase 17B (Homo sapiens) (O94768 whole entry): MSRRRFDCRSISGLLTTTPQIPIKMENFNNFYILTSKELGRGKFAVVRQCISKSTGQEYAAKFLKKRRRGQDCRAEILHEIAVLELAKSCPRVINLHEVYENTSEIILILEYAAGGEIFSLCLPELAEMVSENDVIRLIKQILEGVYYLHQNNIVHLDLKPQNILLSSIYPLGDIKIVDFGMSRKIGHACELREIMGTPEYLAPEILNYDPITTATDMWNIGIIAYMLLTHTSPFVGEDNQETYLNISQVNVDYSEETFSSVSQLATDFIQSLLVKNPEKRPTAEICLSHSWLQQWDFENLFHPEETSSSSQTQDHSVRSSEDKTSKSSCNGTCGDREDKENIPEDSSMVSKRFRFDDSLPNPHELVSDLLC

CN(C)CCOc1cc(-c2cn[nH]c2)ccc1NC(=O)C1COc2ccccc2O1 (stereo not drawn) [SR-3677]
inhibition [1]: < 10%
inhibition [2]: < 10%
inhibition [3]: -6%
inhibition [4]: < 10%
inhibition [5]: < 10%
inhibition [6]: < 10%
inhibition at 10 µM (CYP1A2): 46%
inhibition [7]: < 10%
inhibition [8]: < 10%
inhibition [9]: < 10%
inhibition [10]: 77%
inhibition [11]: < 10%
inhibition [12]: < 10%
inhibition [13]: < 10%
inhibition [14]: < 10%
inhibition [15]: < 10%
inhibition [16]: < 10%
inhibition [17]: < 10%
inhibition [18]: < 10%
inhibition [19]: < 10%
inhibition [20]: < 10%
inhibition [21]: < 10%
inhibition [22]: 99.6%
inhibition [23]: < 10%
inhibition [24]: < 10%
IC50 [25]: 3.5 nM
inhibition [26]: < 10%
inhibition [27]: < 10%
inhibition [28]: < 10%
inhibition [29]: < 10%
inhibition [30]: < 10%
inhibition [31]: < 10%
inhibition [32]: < 10%
inhibition [33]: < 10%
inhibition [34]: < 10%
inhibition [35]: < 10%
inhibition [36]: < 10%
inhibition [37]: < 10%
